Experiments:
[1] = Antiviral activity against Influenza A virus A/WSN/33 (H1N1) infected in MDCK cells assessed as inhibition of virus-induced cell death at 100 uM after 36 hrs by CellTiter-Glo luminescent cell viability assay; format: functional, Influenza A virus (A/WSN/1933(H1N1))
Summary of the method: (§1)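 MDCK cells in DMEM/10% FBS with penicillin-streptomycin, seeded 1 × 10^5/well 24 h before infection (37 °C, 5% CO2). Virus was grown in MDCK with 2 μg/mL TPCK-trypsin. Compound premixed with virus 15 min at room temperature, then added after medium removal. Read at 36 h postinfection by microscopy, confirmed by CellTiter-Glo. Inhibition % computed from luminescence relative to DMSO with/without virus. IC50 measured for significant inhibitors.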

[2] = system: MDCK; assay: Cytotoxicity against MDCK cells assessed as reduction in cell viability at 100 uM after 36 hrs by CellTiter-Glo luminescent assay; format: cell-based, Canis lupus familiaris; conditions: dog
Summary of the method: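 Uninfected MDCK cells, grown in DMEM with 10% FBS, 100 U/mL penicillin and 100 μg/mL streptomycin, were incubated with compound for 36 h. Cytopathic effect was scored by microscopy and confirmed by CellTiter-Glo luminescent viability read-out.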

[3] = Antiviral activity against Influenza A virus A/WSN/33 (H1N1) infected in MDCK cells assessed as inhibition of virus-induced cell death after 36 hrs by CellTiter-Glo luminescent cell viability assay; format: functional, cell-based, Influenza A virus (A/WSN/1933(H1N1)); summary of the method: as §1
[4] = system: Human immunodeficiency virus 1; assay: Antiviral activity against VSV-G protein pseudotyped HIV1 infected in 293T cells assessed as inhibition of viral replication after 48 hrs by luciferase reporter assay; format: functional, organism-based; conditions: Human immunodeficiency virus 1, HEK-293T
Summary of the method: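 Pseudovirus was made by cotransfecting 293T cells with pNL-Luc-E and pHIT/G and harvesting filtered supernatant after 48 h. Capsid level was quantified by p24 ELISA. SupT1 cells were infected at MOI 1 with or without compound (efavirenz as positive control) at […] for 48 h. Luciferase read-out gave inhibition rate. Compounds above 50% at 100 μM were taken to IC50.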

[5] = system: Human immunodeficiency virus 1; assay: Antiviral activity against VSV-G protein pseudotyped HIV1 infected in 293T cells assessed as inhibition of viral replication at 100 uM after 48 hrs by luciferase reporter assay; format: functional; conditions: Human immunodeficiency virus 1, HEK-293T

SMILES | inhibition at 100 µM [1] | Activity [2] | IC50 [3] | IC50 [4] | inhibition at 100 µM [5]
C[C@@H]1O[C@@H](O[C@H]2[C@H](O[C@H]3[C@H](O[C@H]4CC[C@]5(C)[C@H]6C(=O)C=C7[C@@H]8C[C@@](C)(C(=O)O)[C@H](O)C[C@]8(C)CC[C@@]7(C)[C@]6(C)CC[C@H]5C4(C)C)O[C@H](C(=O)O)[C@@H](O)[C@@H]3O)O[C@H](CO)[C@@H](O)[C@@H]2O)[C@H](O)[C@H](O)[C@H]1O | 47.5% | Non-toxic | 42.7 µM | – | –
C[C@@H]1O[C@@H](O[C@@H]2CC(C)(C)C[C@H]3C4=CC(=O)[C@@H]5[C@@]6(C)CC[C@H](O[C@@H]7O[C@H](C(=O)O)[C@@H](O)[C@H](O)[C@H]7O[C@@H]7O[C@H](C(=O)O)[C@@H](O)[C@H](O)[C@H]7O)C(C)(C)[C@@H]6CC[C@@]5(C)[C@]4(C)CC[C@@]23C)[C@H](O)[C@H](O)[C@H]1O | 47.5% | Non-toxic | 39.6 µM | – | –
CC(=O)O[C@@H]1C[C@](C)(C(=O)O)C[C@H]2C3=CC(=O)[C@@H]4[C@@]5(C)CC[C@H](O[C@H]6O[C@H](C(=O)O)[C@@H](O)[C@H](O)[C@H]6O[C@@H]6O[C@H](C(=O)O)[C@@H](O)[C@H](O)[C@H]6O)C(C)(C)[C@@H]5CC[C@@]4(C)[C@]3(C)CC[C@@]12C | 47.5% | Non-toxic | 49.1 µM | 29.5 µM | –
CC1(C)[C@@H](O[C@@H]2O[C@H](C(=O)O)[C@@H](O)[C@H](O)[C@H]2O[C@@H]2O[C@H](C(=O)O)[C@@H](O)[C@H](O)[C@H]2O)CC[C@]2(C)[C@H]3C(=O)C=C4[C@@H]5C[C@]6(C)C[C@@H](OC6=O)[C@]5(C)CC[C@@]4(C)[C@]3(C)CC[C@@H]12 | – | – | – | 87.1 µM | > 50%
CC1(C)[C@@H](O[C@@H]2O[C@H](C(=O)O)[C@@H](O)[C@H](O)[C@H]2O[C@@H]2O[C@H](C(=O)O)[C@@H](O)[C@H](O)[C@H]2O)CC[C@]2(C)[C@H]3CC=C4[C@@H]5C[C@@](C)(C(=O)O)CC[C@]5(C)CC[C@@]4(C)[C@]3(C)CC[C@@H]12 | – | – | – | 83.2 µM | > 50%
CC1(C)[C@@H](O[C@H]2O[C@H](C(=O)O)[C@@H](O)[C@H](O)[C@H]2O[C@@H]2OC[C@H](O)[C@H](O)[C@H]2O)CC[C@]2(C)[C@H]3C(=O)C=C4[C@@H]5C[C@@](C)(C(=O)O)CC[C@]5(C)CC[C@@]4(C)[C@]3(C)CC[C@@H]12 | – | – | – | 85.1 µM | > 50%
CC(=O)O[C@@H]1C[C@](C)(C=O)C[C@H]2C3=CC(=O)[C@@H]4[C@@]5(C)CC[C@H](O)C(C)(C)[C@@H]5CC[C@@]4(C)[C@]3(C)CC[C@@]12C | – | – | – | 69.2 µM | > 50%
CC1(C)[C@@H](O[C@@H]2O[C@H](CO)[C@@H](O)[C@H](O)[C@H]2O)CC[C@]2(C)[C@H]3C(=O)C=C4[C@@H]5C[C@@](C)(C(=O)O)CC[C@]5(C)CC[C@@]4(C)[C@]3(C)CC[C@@H]12 | – | – | – | 41.7 µM | > 50%
CC1(C)[C@@H](O)CC[C@]2(C)[C@H]3C(=O)C=C4[C@@H]5C[C@@](C)(C(=O)O)CC[C@]5(C)CC[C@@]4(C)[C@]3(C)CC[C@@H]12 [ENOXOLONE] | – | – | – | 28.8 µM | –
CCOC(=O)C1=C[C@@H](OC(CC)CC)[C@H](NC(C)=O)[C@@H](N)C1 [OSELTAMIVIR PHOSPHATE] | 78% | – | 45.6 µM | – | –
